Experiment [1] has as its target T1, Pituitary adenylate cyclase-activating polypeptide type I receptor (Homo sapiens, UniProt P41586). The experiment is described as follows: Agonist activity at human recombinant PAC1 receptor expressed in CHO cells assessed as PACAP38-induced calcium mobilization by FLIPR assay relative to PACAP38. It is filed as functional, cell-based. The gist of the method:
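CHO cells stably expressing recombinant human PAC1, plated 24 h before assay, loaded with fluo-4 AM for 60 min at 37 °C in the dark, then rinsed into HBSS for 15 min at 37 °C. Peptide was added 18 s into a 150 s read (ex 480/em 525 nm), at final concentrations of 1 × 10-12 to 1 × 10^-5 M. Response was normalised to 1 × 10^-5 M PACAP38 on each plate. EC50 and efficacy came from nonlinear regression; 4-10 independent assays in duplicate.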
Target sequence in this assay (P41586 21-468 limits assumed): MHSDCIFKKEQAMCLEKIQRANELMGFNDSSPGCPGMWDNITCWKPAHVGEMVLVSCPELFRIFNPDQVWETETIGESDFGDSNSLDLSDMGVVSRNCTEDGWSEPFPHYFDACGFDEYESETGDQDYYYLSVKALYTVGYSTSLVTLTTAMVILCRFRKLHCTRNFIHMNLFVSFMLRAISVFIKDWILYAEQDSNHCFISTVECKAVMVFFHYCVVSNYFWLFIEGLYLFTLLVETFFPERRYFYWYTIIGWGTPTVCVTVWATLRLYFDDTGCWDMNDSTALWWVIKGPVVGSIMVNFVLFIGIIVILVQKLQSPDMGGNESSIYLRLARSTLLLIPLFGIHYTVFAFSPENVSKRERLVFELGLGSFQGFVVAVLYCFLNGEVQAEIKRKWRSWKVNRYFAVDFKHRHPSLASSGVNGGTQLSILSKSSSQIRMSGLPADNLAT

Experiment [2] deals with T1, Pituitary adenylate cyclase-activating polypeptide type I receptor. The experiment is described as follows: Displacement of [125I]Ac-PACAP27 from human recombinant PAC1 receptor expressed in CHO cells by gamma- counter. It is filed as cell-based. (In general: Loss of bound radioactivity is the signal in a displacement assay; it reports binding, not function.)
Target sequence in this assay (P41586 whole entry): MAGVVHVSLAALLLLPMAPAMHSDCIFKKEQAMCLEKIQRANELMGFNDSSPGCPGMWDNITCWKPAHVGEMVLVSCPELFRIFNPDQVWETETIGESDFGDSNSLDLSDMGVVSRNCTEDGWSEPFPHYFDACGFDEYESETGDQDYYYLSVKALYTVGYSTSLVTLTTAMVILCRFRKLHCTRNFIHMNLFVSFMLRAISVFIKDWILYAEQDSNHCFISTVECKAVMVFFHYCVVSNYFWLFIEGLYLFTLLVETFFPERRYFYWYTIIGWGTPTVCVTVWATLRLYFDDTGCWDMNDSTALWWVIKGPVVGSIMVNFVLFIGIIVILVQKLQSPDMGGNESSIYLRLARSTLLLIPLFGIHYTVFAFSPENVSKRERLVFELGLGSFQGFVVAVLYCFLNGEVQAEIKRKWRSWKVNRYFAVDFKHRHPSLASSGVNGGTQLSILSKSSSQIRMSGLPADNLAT
For experiment [3] the target is unchanged. The experiment is described as follows: Agonist activity at human recombinant PAC1 receptor expressed in CHO cells assessed as PACAP38-induced calcium mobilization by FLIPR assay. In kind it is functional, cell-based. Summed up: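 CHO cells stably expressing recombinant human PAC1, plated 24 h before assay, loaded with fluo-4 AM for 60 min at 37 °C in the dark, then rinsed into HBSS for 15 min at 37 °C. EC50 and efficacy came from nonlinear regression; 4-10 independent assays in duplicate.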
Target sequence in this assay (P41586 whole entry): as above
(A change in cytosolic calcium serves as a functional read-out for many receptors and channels.)

pEC50, pIC50: −log10 of the molar value. Where a SMILES comes first, the peptide text is derived from it. [ ]: non-standard residue; d: D form. Cha = N[C@@H](CC1CCCCC1)C(=O)O

One may read the Emax as the maximal effect, on the per cent scale that the assay sets. The term pIC50 denotes the negative decadic logarithm of the IC50, by convention in mol/L. As usually defined, the pEC50 is the negative decadic logarithm of the EC50, by convention in mol/L.

Turning to `CC[C@H](C)[C@H](NC(=O)CNC(=O)[C@H](CC(=O)O)NC(=O)[C@H](CO)NC(=O)[C@@H](N)Cc1cnc[nH]1)C(=O)N[C@@H](Cc1ccccc1)C(=O)N[C@@H](C)C(=O)N[C@@H](CC(=O)O)C(=O)N[C@@H](CO)C(=O)N[C@@H](Cc1ccc(O)cc1)C(=O)N[C@@H](CO)C(=O)N[C@@H](CCCNC(=N)N)C(=O)N[C@@H](Cc1ccc(O)cc1)C(=O)N[C@@H](CCCNC(=N)N)C(=O)N[C@@H](CCCCN)C(=O)N[C@@H](CCC(N)=O)C(=O)N[C@@H](CCSC)C(=O)N[C@@H](C)C(=O)N[C@H](C(=O)N[C@@H](CCCCN)C(=O)N[C@@H](CCCCN)C(=O)N[C@@H](Cc1ccc(O)cc1)C(=O)N[C@@H](CC(C)C)C(=O)N[C@@H](C)C(=O)N[C@@H](C)C(=O)N[C@H](C(=O)N[C@@H](CC(C)C)C(=O)NCC(=O)N[C@@H](CCCCN)C(=O)N[C@@H](CCCNC(=N)N)C(=O)N[C@@H](Cc1ccc(O)cc1)C(=O)N[C@@H](CCCCN)C(=O)N[C@@H](CCC(N)=O)C(=O)N[C@@H](CCCNC(=N)N)C(=O)N[C@H](C(=O)N[C@@H](CCCCN)C(=O)N[C@@H](CC(N)=O)C(=O)N[C@@H](CCCCN)C(N)=O)C(C)C)C(C)C)C(C)C` (H-HSDGIFADSYSRYRKQMAVKKYLAAVLGKRYKQRVKNK-NH2), the Emax in experiment [1] is 101%. Moreover, the pIC50 in experiment [2] was 8.40. In experiment [3], the pEC50 was 9.10.
For the compound `CC[C@H](C)[C@H](NC(=O)CNC(=O)[C@H](CC(=O)O)NC(=O)[C@H](CO)NC(=O)[C@@H](N)Cc1cnc[nH]1)C(=O)N[C@@H](C)C(=O)N[C@H](C(=O)N[C@@H](CC(=O)O)C(=O)N[C@@H](CO)C(=O)N[C@@H](Cc1ccc(O)cc1)C(=O)N[C@@H](CO)C(=O)N[C@@H](CCCNC(=N)N)C(=O)N[C@@H](Cc1ccc(O)cc1)C(=O)N[C@@H](CCCNC(=N)N)C(=O)N[C@@H](CCCCN)C(=O)N[C@@H](CCC(N)=O)C(=O)N[C@@H](CCSC)C(=O)N[C@@H](C)C(=O)N[C@H](C(=O)N[C@@H](CCCCN)C(=O)N[C@@H](CCCCN)C(=O)N[C@@H](Cc1ccc(O)cc1)C(=O)N[C@@H](CC(C)C)C(=O)N[C@@H](C)C(=O)N[C@@H](C)C(=O)N[C@H](C(=O)N[C@@H](CC(C)C)C(N)=O)C(C)C)C(C)C)[C@@H](C)O`, the Emax in experiment [1] was 65.3%. For the same compound, the pIC50 in experiment [2] is 5.88. Besides, the pEC50 in experiment [3] is 6.34.
The like results for `CC[C@H](C)[C@H](NC(=O)CNC(=O)[C@H](CC(=O)O)NC(=O)[C@H](CO)NC(=O)[C@@H](N)Cc1cnc[nH]1)C(=O)N[C@@H](CC1CCCCC1)C(=O)N[C@H](C(=O)N[C@@H](CC(=O)O)C(=O)N[C@@H](CO)C(=O)N[C@@H](Cc1ccc(O)cc1)C(=O)N[C@@H](CO)C(=O)N[C@@H](CCCNC(=N)N)C(=O)N[C@@H](Cc1ccc(O)cc1)C(=O)N[C@@H](CCCNC(=N)N)C(=O)N[C@@H](CCCCN)C(=O)N[C@@H](CCC(N)=O)C(=O)N[C@@H](CCSC)C(=O)N[C@@H](C)C(=O)N[C@H](C(=O)N[C@@H](CCCCN)C(=O)N[C@@H](CCCCN)C(=O)N[C@@H](Cc1ccc(O)cc1)C(=O)N[C@@H](CC(C)C)C(=O)N[C@@H](C)C(=O)N[C@@H](C)C(=O)N[C@H](C(=O)N[C@@H](CC(C)C)C(=O)NCC(=O)N[C@@H](CCCCN)C(=O)N[C@@H](CCCNC(=N)N)C(=O)N[C@@H](Cc1ccc(O)cc1)C(=O)N[C@@H](CCCCN)C(=O)N[C@@H](CCC(N)=O)C(=O)N[C@@H](CCCNC(=N)N)C(=O)N[C@H](C(=O)N[C@@H](CCCCN)C(=O)N[C@@H](CC(N)=O)C(=O)N[C@@H](CCCCN)C(N)=O)C(C)C)C(C)C)C(C)C)[C@@H](C)O` (H-HSDGI[Cha]TDSYSRYRKQMAVKKYLAAVLGKRYKQRVKNK-NH2) were, in that order, 97.7%, 8.18 and 8.59.
For `CC[C@H](C)[C@H](NC(=O)CNC(=O)[C@H](CC(=O)O)NC(=O)[C@H](CO)N(C)C(=O)[C@@H](N)Cc1cnc[nH]1)C(=O)N[C@@H](Cc1ccccc1)C(=O)N[C@H](C(=O)N[C@@H](CC(=O)O)C(=O)N[C@@H](CO)C(=O)N[C@@H](Cc1ccc(O)cc1)C(=O)N[C@@H](CO)C(=O)N[C@@H](CCCNC(=N)N)C(=O)N[C@@H](Cc1ccc(O)cc1)C(=O)N[C@@H](CCCNC(=N)N)C(=O)N[C@@H](CCCCN)C(=O)N[C@@H](CCC(N)=O)C(=O)N[C@@H](CCSC)C(=O)N[C@@H](C)C(=O)N[C@H](C(=O)N[C@@H](CCCCN)C(=O)N[C@@H](CCCCN)C(=O)N[C@@H](Cc1ccc(O)cc1)C(=O)N[C@@H](CC(C)C)C(=O)N[C@@H](C)C(=O)N[C@@H](C)C(=O)N[C@H](C(=O)N[C@@H](CC(C)C)C(=O)NCC(=O)N[C@@H](CCCCN)C(=O)N[C@@H](CCCNC(=N)N)C(=O)N[C@@H](Cc1ccc(O)cc1)C(=O)N[C@@H](CCCCN)C(=O)N[C@@H](CCC(N)=O)C(=O)N[C@@H](CCCNC(=N)N)C(=O)N[C@H](C(=O)N[C@@H](CCCCN)C(=O)N[C@@H](CC(N)=O)C(=O)N[C@@H](CCCCN)C(N)=O)C(C)C)C(C)C)C(C)C)[C@@H](C)O` the same measures were 87.7%, 8.04 and 6.96.
For `CSCC[C@H](NC(=O)[C@H](CCC(N)=O)NC(=O)[C@H](CCCCN)NC(=O)[C@H](CCCNC(=N)N)NC(=O)[C@H](Cc1ccc(O)cc1)NC(=O)[C@H](CCCNC(=N)N)NC(=O)[C@H](CO)NC(=O)[C@H](Cc1ccc(O)cc1)NC(=O)[C@H](CO)NC(=O)[C@H](CC(=O)O)NC(=O)[C@@H](NC(=O)[C@H](Cc1ccccc1)NC(=O)[C@H](C)NC(=O)CNC(=O)[C@H](CC(=O)O)NC(=O)[C@H](CO)NC(=O)[C@@H](N)Cc1cnc[nH]1)[C@@H](C)O)C(=O)N[C@@H](C)C(=O)N[C@H](C(=O)N[C@@H](CCCCN)C(=O)N[C@@H](CCCCN)C(=O)N[C@@H](Cc1ccc(O)cc1)C(=O)N[C@@H](CC(C)C)C(=O)N[C@@H](C)C(=O)N[C@@H](C)C(=O)N[C@H](C(=O)N[C@@H](CC(C)C)C(=O)NCC(=O)N[C@@H](CCCCN)C(=O)N[C@@H](CCCNC(=N)N)C(=O)N[C@@H](Cc1ccc(O)cc1)C(=O)N[C@@H](CCCCN)C(=O)N[C@@H](CCC(N)=O)C(=O)N[C@@H](CCCNC(=N)N)C(=O)N[C@H](C(=O)N[C@@H](CCCCN)C(=O)N[C@@H](CC(N)=O)C(=O)N[C@@H](CCCCN)C(N)=O)C(C)C)C(C)C)C(C)C` (H-HSDGAFTDSYSRYRKQMAVKKYLAAVLGKRYKQRVKNK-NH2), the Emax in experiment [1] is 88.3%. In experiment [2], the pIC50 was 7.46. Also, the pEC50 in experiment [3] is 8.02.
In the case of `CC[C@H](C)[C@H](NC(=O)CNC(=O)[C@H](CC(=O)O)NC(=O)[C@H](CO)NC(=O)[C@@H](N)Cc1cncn1C)C(=O)N[C@@H](Cc1ccccc1)C(=O)N[C@H](C(=O)N[C@@H](CC(=O)O)C(=O)N[C@@H](CO)C(=O)N[C@@H](Cc1ccc(O)cc1)C(=O)N[C@@H](CO)C(=O)N[C@@H](CCCNC(=N)N)C(=O)N[C@@H](Cc1ccc(O)cc1)C(=O)N[C@@H](CCCNC(=N)N)C(=O)N[C@@H](CCCCN)C(=O)N[C@@H](CCC(N)=O)C(=O)N[C@@H](CCSC)C(=O)N[C@@H](C)C(=O)N[C@H](C(=O)N[C@@H](CCCCN)C(=O)N[C@@H](CCCCN)C(=O)N[C@@H](Cc1ccc(O)cc1)C(=O)N[C@@H](CC(C)C)C(=O)N[C@@H](C)C(=O)N[C@@H](C)C(=O)N[C@H](C(=O)N[C@@H](CC(C)C)C(N)=O)C(C)C)C(C)C)[C@@H](C)O`, in experiment [1], the Emax was found to be 96.9%. In experiment [2], the pIC50 is 7.81. Also, the pEC50 in experiment [3] was 7.28.
For the compound `CC[C@H](C)[C@H](NC(=O)CNC(=O)[C@H](CCCC(=O)O)NC(=O)[C@H](CO)NC(=O)[C@@H](N)Cc1cnc[nH]1)C(=O)N[C@@H](Cc1ccccc1)C(=O)N[C@H](C(=O)N[C@@H](CC(=O)O)C(=O)N[C@@H](CO)C(=O)N[C@@H](Cc1ccc(O)cc1)C(=O)N[C@@H](CO)C(=O)N[C@@H](CCCNC(=N)N)C(=O)N[C@@H](Cc1ccc(O)cc1)C(=O)N[C@@H](CCCNC(=N)N)C(=O)N[C@@H](CCCCN)C(=O)N[C@@H](CCC(N)=O)C(=O)N[C@@H](CCSC)C(=O)N[C@@H](C)C(=O)N[C@H](C(=O)N[C@@H](CCCCN)C(=O)N[C@@H](CCCCN)C(=O)N[C@@H](Cc1ccc(O)cc1)C(=O)N[C@@H](CC(C)C)C(=O)N[C@@H](C)C(=O)N[C@@H](C)C(=O)N[C@H](C(=O)N[C@@H](CC(C)C)C(N)=O)C(C)C)C(C)C)[C@@H](C)O`, the Emax in experiment [1] is 29.3%. The pIC50 in experiment [2] was 6.09. The pEC50 in experiment [3] is 6.08.
Turning to `CC[C@H](C)[C@H](NC(=O)CNC(=O)[C@H](CC(=O)O)NC(=O)[C@H](CO)NC(=O)[C@H](Cc1cnc[nH]1)NC(C)=O)C(=O)N[C@@H](Cc1ccccc1)C(=O)N[C@H](C(=O)N[C@@H](CC(=O)O)C(=O)N[C@@H](CO)C(=O)N[C@@H](Cc1ccc(O)cc1)C(=O)N[C@@H](CO)C(=O)N[C@@H](CCCNC(=N)N)C(=O)N[C@@H](Cc1ccc(O)cc1)C(=O)N[C@@H](CCCNC(=N)N)C(=O)N[C@@H](CCCCN)C(=O)N[C@@H](CCC(N)=O)C(=O)N[C@@H](CCSC)C(=O)N[C@@H](C)C(=O)N[C@H](C(=O)N[C@@H](CCCCN)C(=O)N[C@@H](CCCCN)C(=O)N[C@@H](Cc1ccc(O)cc1)C(=O)N[C@@H](CC(C)C)C(=O)N[C@@H](C)C(=O)N[C@@H](C)C(=O)N[C@H](C(=O)N[C@@H](CC(C)C)C(N)=O)C(C)C)C(C)C)[C@@H](C)O`, the Emax in experiment [1] amounted to 96.3%. In experiment [2], the pIC50 is 8.09. Moreover, the pEC50 in experiment [3] is 8.01.

The record behind these values is ChEMBL document CHEMBL1138520, “Molecular and conformational determinants of pituitary adenylate cyclase-activating polypeptide (PACAP) for activation of the PAC1 receptor” (J Med Chem, 2009).
